The source of these data is paper PMC5628144 (Phytotherapy research : PTR, 2017).

Values joined by “and” are separate entries in the source; they are usually repeats but may differ in a detail not shown here. Identical values can stand only once.

The subject of experiment [1] is MDA-MB-231 breast cancer cells. The experiment is described as follows: MTT cell proliferation assay, HGF-induced, MDA-MB-231. The note with it: 48 h. In kind it is cell-based, human. The method in brief:
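MDA-MB-231 cells were seeded at 1×10⁴/well (6 wells/group) in RPMI-1640 with 10% FBS overnight. They were PBS-washed and treated for 48 h at 37°C in serum-free RPMI with 40 ng/mL HGF and 10 or 40 µM test compound, or DMSO vehicle. MTT 1 mg mL⁻¹ for 4 h, DMSO solubilisation, A570. Cell number came from a standard curve, and % survival was taken relative to DMSO wells.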
(Tetrazolium assays rely on reduction of a dye to a coloured formazan, in cell work by metabolically active cells.)

Another experiment concerns the target c-Met kinase (Homo sapiens, UniProt P08581). As to the kind of experiment: Cell-free Z'-LYTE kinase assay, c-Met phosphorylation inhibition. In kind it is biochemical. The note with it: for IC50: read-out: c-Met phosphorylation inhibitory IC50, various doses; for % c-Met Inhibition using Cell-Free assay (5 µM dose): single 5 µM dose. The method in brief:
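Purified c-Met kinase domain, pre-phosphorylated in vitro, in a Z'-LYTE Tyr6 peptide kit. Reactions held kinase buffer, 200 µM ATP, 4 µM Tyr6 peptide, 2500 ng mL⁻¹ c-Met and test compound, run 1 h at rt. Protease development solution then added for 1 h. Read-out was the 445/520 nm fluorescence ratio. Screen at 5 µM, then various doses, N=3/dose. IC50 from non-linear regression.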

For a further experiment, the system named is MDA-MB-231 cells. As to the kind of experiment: Wound-healing scratch assay. The note with it: read-out: IC50, HGF-induced cell migration; WHA, MDA-MB-231, 24 h, 40 ng/mL HGF. Format: cell-based, human. The method in brief: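 Scratch wounds were made with a pipette tip in overnight confluent MDA-MB-231 monolayers, then rinsed with PBS and RPMI. Test compound at various doses in serum-free medium with 40 ng/mL HGF, in triplicate, for 24 h. Cells were fixed and Giemsa-stained, and wound width measured at 0 and 24 h. % migration calculated against DMSO-treated wells, with IC50 by non-linear regression. Oleocanthal 10 µM was the positive control.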

Experiment [2] deals with MDA-MB-468 breast cancer cells. The experiment is described as follows: MTT cell proliferation assay, HGF-induced, MDA-MB-468. In kind it is cell-based, human. Conditions: MDA-MB-468, various doses. The method in brief: (§1)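 MDA-MB-468, MCF-7 or BT-474 cells were seeded at 1×10⁴/well (6 wells/group) in RPMI-1640 with 10% FBS and left overnight at 37°C, 5% CO₂. After a PBS wash they got serum-free RPMI with 40 ng/mL HGF plus test compound at various doses, or DMSO (≤0.1%), for 48 h. MTT (1 mg mL⁻¹) for 4 h, formazan dissolved in DMSO, A570. IC50 by non-linear regression.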

Experiment [3] relates to BT-474 breast cancer cells. The experiment is described as follows: MTT cell proliferation assay, HGF-induced, BT-474. The note with it: BT-474, various doses. Format: cell-based, human. The method in brief: as §1
Experiment [4] relates to MCF-7 breast cancer cells. As to the kind of experiment: MTT cell proliferation assay, HGF-induced, MCF-7. In kind it is cell-based, human. Conditions: MCF-7, various doses. The gist of the method: as §1

c-Met kinase, sequence (P08581 1078-1345 limits assumed): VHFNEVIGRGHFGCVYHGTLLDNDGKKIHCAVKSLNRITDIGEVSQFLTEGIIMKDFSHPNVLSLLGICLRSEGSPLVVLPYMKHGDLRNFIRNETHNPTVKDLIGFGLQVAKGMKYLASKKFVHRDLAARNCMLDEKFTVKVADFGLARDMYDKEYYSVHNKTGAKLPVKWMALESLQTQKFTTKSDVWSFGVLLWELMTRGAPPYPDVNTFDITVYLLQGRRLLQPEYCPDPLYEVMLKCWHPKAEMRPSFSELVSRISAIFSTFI

Take `C[C@@H]1O[C@@H](OC(=O)/C=C/c2ccc(O)cc2)[C@H](O)[C@H](OC(=O)/C=C/c2ccc(O)c(O)c2)[C@H]1O` (relative stereo) [Compound 10, 1-O-trans-p-coumaroyl-3-O-trans-caffeoyl-α-L-rhamnopyranose]: the “% Survival Inhibition” value was 28% and 28.2% in experiment [1] (10 µM); 49% and 49.2% in experiment [1] (40 µM). Further, the IC50 at c-Met kinase was determined as 12.7 µM; in the experiment with MDA-MB-231 cells, 8.1 µM. The “% c-Met Inhibition using Cell-Free assay (5 µM dose)” value on c-Met kinase amounted to 38.8%.

In the case of premnoside E [Compound 4], the “% Survival Inhibition” value in experiment [1] (40 µM) came to 7%. Further, the “% c-Met Inhibition using Cell-Free assay (5 µM dose)” value on c-Met kinase is recorded as 0%.

As to `COc1ccc(/C=C/C(=O)O[C@@H]2[C@@H](O)[C@@H](O)[C@H](O[C@H]3[C@@H]4C=CO[C@@H](O[C@@H]5O[C@H](CO)[C@@H](O)[C@H](O)[C@H]5O)[C@@H]4[C@@]4(CO)O[C@@H]34)O[C@H]2C)cc1` [Compound 8, 6-O-α-L-(4”-O-p-methoxycinnamoyl) rhamnopyranosylcatalpol], the “% Survival Inhibition” value in experiment [1] (10 µM) was 32%; in experiment [1] (40 µM) it was 61% and 61.3%. The IC50 was 6.9 µM on c-Met kinase and 13.5 µM with MDA-MB-231 cells. The “% c-Met Inhibition using Cell-Free assay (5 µM dose)” value at c-Met kinase was determined as 56.7%.

As to `C[C@@H]1O[C@@H](OC(=O)/C=C/c2ccc(O)cc2)[C@H](OC(=O)/C=C/c2ccc(O)c(O)c2)[C@H](O)[C@H]1O` (relative stereo) [Compound 9, 1-O-trans-p-coumaroyl-2-O-trans-caffeoyl-α-L-rhamnopyranose], the HGF-induced proliferation result in experiment [2], in experiment [3] and in experiment [4] was “dose-dependent suppression” in each case. Moreover, the “% Survival Inhibition” value in experiment [1] (10 µM) was 50% and 51.3%; in experiment [1] (40 µM), 80% and 79.3%. For the same molecule, the IC50 at c-Met kinase was 2.5 µM; in the experiment on MDA-MB-231 cells, 0.98 µM.

Consider premnoside B [Compound 6], for which the entries for the “% Survival Inhibition” value in experiment [1] (10 µM) and in experiment [1] (40 µM) were 10% and 13%, respectively. Also, the “% c-Met Inhibition using Cell-Free assay (5 µM dose)” value on c-Met kinase is reported as 0%.

As to premnoside C [Compound 7], the entries for the “% Survival Inhibition” value in experiment [1] (10 µM) and in experiment [1] (40 µM) were 13% and 18%, respectively. Moreover, the “% c-Met Inhibition using Cell-Free assay (5 µM dose)” value on c-Met kinase turned out to be 0%.

Regarding premnoside G [Compound 5], the “% Survival Inhibition” value in experiment [1] (40 µM) turned out to be 20%. For the same molecule, the “% c-Met Inhibition using Cell-Free assay (5 µM dose)” value on c-Met kinase turned out to be 0%.

Regarding `COc1ccc(C=CC(=O)OC2C(C)OC(OC3C4C=COC(OC5OC(CO)C(O)C(O)C5O)C4C4(CO)OC34)C(O)C2OC(=O)C=Cc2ccc(OC)cc2)cc1` [Compound 2, 6-O-α-L-(3″,4″-di-O-trans-p-methoxycinnamoyl)-rhamnopyranosylcatalpol], the “% Survival Inhibition” value in experiment [1] (40 µM) was determined as 17%. Moreover, the “% c-Met Inhibition using Cell-Free assay (5 µM dose)” value on c-Met kinase was determined as 0%.

As for `C[C@@H]1O[C@@H](O[C@H]2[C@@H]3C=CO[C@@H](O[C@@H]4O[C@H](CO)[C@@H](O)[C@H](O)[C@H]4O)[C@@H]3[C@@]3(CO)O[C@@H]23)[C@H](O)[C@H](OC(=O)/C=C/c2ccc(O)cc2)[C@H]1OC(=O)/C=C/c1ccc(O)cc1` (relative stereo) [Compound 1, 6-O-α-L-(3″,4″-di-O-trans-p-coumaroyl) rhamnopyranosylcatalpol], the “% Survival Inhibition” value in experiment [1] (40 µM) worked out at 26%. The “% c-Met Inhibition using Cell-Free assay (5 µM dose)” value at c-Met kinase is given as 0%.

“6-O-α-L-(3″-O-trans-p-coumaroyl-4″-O-trans-caffeoyl)-rhamnopyrano-sylcatalpol [Compound 3]”: the “% Survival Inhibition” value in experiment [1] (10 µM) is on record as 27%; in experiment [1] (40 µM) it was 30%. Besides, the “% c-Met Inhibition using Cell-Free assay (5 µM dose)” value on c-Met kinase amounted to 10.9%.
